{"data": "Experimental data of several laboratories", "target": "Proto-oncogene tyrosine-protein kinase ROS (ROS1, Homo sapiens, UniProt P08922)"}
{"SMILES": "O=C(c1ccc(Nc2ncc(Cl)c(-c3ccc(Cl)s3)n2)cc1)N1CCC(N2CCCC2)CC1", "assay": "binding, competition with immobilised ligand", "conditions": "1 µM", "remaining binding": "37%"}
{"SMILES": "Cc1cnn2ncc(-c3ccnc(N(C)C)n3)c2c1", "assay": "binding", "conditions": "1 µM", "remaining binding": "100%"}
{"SMILES": "O=C(Nc1cccnn1)N1CCC(=Cc2cccc(Oc3ccc(C(F)(F)F)cn3)c2)CC1", "assay": "cell-free assay, competition with immobilised ligand", "conditions": "1 µM", "remaining binding": "80%"}
{"SMILES": "C[C@@H](c1ccc(-n2cnc3c(N)ncnc32)cc1)N1CCc2nn(C)c(Cc3ccccc3)c2C1=O", "assay": "binding, competition with immobilised ligand", "conditions": "0.1 µM", "remaining binding": "100%"}
{"SMILES": "CO[C@@H](C)c1c(Nc2ccc([C@H](N(C)C(=O)C3CCS(=O)(=O)CC3)C(F)(F)F)cc2)cnc2cc(Cl)nn12", "assay": "cell-free assay, competition with immobilised ligand", "conditions": "1 µM", "remaining binding": "77%"}
{"SMILES": "N[C@H]1CCN(c2nccc(-c3cnn4ncccc34)n2)C1", "assay": "binding", "conditions": "1 µM", "remaining binding": "85%"}
{"SMILES": "CO[C@H]1CC[C@H](CNc2ccc(S(=O)(=O)NC(=O)c3ccc(N4CCN(CC5=C(c6ccc(Cl)cc6)CC(C)(C)CC5)CC4)cc3Oc3cnc4[nH]ccc4c3)cc2[N+](=O)[O-])CC1", "assay": "cell-free assay, competition with immobilised ligand", "conditions": "1 µM", "remaining binding": "72%"}
{"SMILES": "CN(C)c1ncc(F)c(-c2cnn3ncccc23)n1", "assay": "binding", "conditions": "1 µM", "remaining binding": "87%"}
{"SMILES": "COc1cnc(Nc2cccc(S(N)(=O)=O)c2)nc1N1CCN(c2ccccc2)CC1", "assay": "binding, competition with immobilised ligand", "conditions": "1 µM", "remaining binding": "99%"}
{"SMILES": "O=C(NCCCN1CCOCC1)c1ccc(Nc2nccc(-c3cc4ccccc4s3)n2)cc1", "assay": "binding, competition with immobilised ligand", "conditions": "1 µM", "remaining binding": "53%"}
{"SMILES": "COc1ncc2cc3ccccc3nc2c1C#N", "assay": "cell-free assay, competition with immobilised ligand", "conditions": "5 µM", "remaining binding": "91%"}
{"SMILES": "CNCc1ccccc1-c1csc([C@@H](C)Nc2nc(C)nc3cc(OC)c(OC)cc23)c1", "assay": "cell-free assay, competition with immobilised ligand", "conditions": "1 µM", "remaining binding": "84%"}
{"SMILES": "C=CC(=O)N1CCC(C(=O)NCC(=O)N2CCN(c3nc(-c4cnc(N)nc4C(F)F)nc(N4CCOCC4)n3)CC2)CC1", "assay": "binding, competition with immobilised ligand", "conditions": "1 µM", "remaining binding": "87%"}
{"SMILES": "CC(C)(O)c1cncc(-c2nc3ccc(F)cc3n2C2CC2)c1", "assay": "cell-free assay, competition with immobilised ligand", "conditions": "1 µM", "remaining binding": "100%"}
{"SMILES": "CNC(=O)[C@@H]1CC[C@@H](n2c(-c3ccc4cnccc4c3)nc3ccc(C(=O)NCc4cccc(C(N)=O)c4)cc32)C1", "assay": "binding, competition with immobilised ligand", "conditions": "1 µM", "remaining binding": "100%"}
{"SMILES": "C[C@@H]1CCN(c2nccc(-c3cnn4ncccc34)n2)C1", "assay": "binding", "conditions": "1 µM", "remaining binding": "99%"}
{"SMILES": "Cc1cnc(Nc2ccc(C(=O)N3CCC(N4CCCC4)CC3)cc2)nc1-c1cc2ccccc2s1", "assay": "binding, competition with immobilised ligand", "conditions": "1 µM", "remaining binding": "31%"}
{"SMILES": "CN(C)c1nccc(-c2cnn3ncccc23)n1", "assay": "binding", "conditions": "1 µM", "remaining binding": "100%"}
{"SMILES": "CCN1CCN(Cc2ccc(C(=O)Nc3ccc(C)c(Oc4ccc5c(c4)CC(=O)N5)c3)cc2C(F)(F)F)CC1", "assay": "binding, competition with immobilised ligand", "conditions": "1 µM", "remaining binding": "100%"}
{"SMILES": "O=C(NCC1CCOCC1)c1n[nH]cc1NC(=O)c1c(F)cccc1F", "assay": "binding, competition with immobilised ligand", "conditions": "1 µM", "remaining binding": "100%"}
{"SMILES": "CN(C)c1nccc(-c2cnc3ncccn23)n1", "assay": "binding", "conditions": "1 µM", "remaining binding": "71%"}
{"SMILES": "O=C(NCCCC1CCCCC1)c1ccc(CNC(=O)c2cnn(-c3ccccc3)c2C(F)(F)F)cc1", "assay": "cell-free assay, competition with immobilised ligand", "conditions": "0.1 µM", "remaining binding": "100%"}
